High-throughput results from PubChem.
T cruzi repl – blocks replication of Trypanosoma cruzi; T. cruzi beta-gal in NIH3T3, luminescence, 90 h; inhibition, % (test concentration not listed); actives 1.4% (n = 300,000); AID 1885;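 active = mean inhibition across valid replicates above about 55%, limit read from the data; inconclusive = mean below that limit but half or more replicates reach it; inactive = mean below it, under half of replicates reach it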;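 note: signal also drops with host cell toxicity which is not excluded here; higher percent means less beta-gal luminescence so fewer parasites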
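System: NIH/3T3 fibroblasts plus reporter T. cruzi. Medium: DMEM plus 2% FBS. Probe or stimulus: 5000 reporter trypomastigotes per well. Compound: single 50 nL compound addition per well in DMSO. Incubation: co-culture of at least 90 h after 3 h attachment. Detection: GalScreen β-gal luminescence, detergent lysis, 60 min. Evaluation: parasite load inhibition, %.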
SKKanGAS inh – inhibitors of SKKanGAS S. pyogenes growth in kanamycin (SK-promoter or general growth effect); inhibition, % at 7.5 µM; BacTiter-Glo, 6 h; actives 1.3% (n = 300,000);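 active = mean replicate score, as percent of positive control median, at least 50; inconclusive = mean below 50 but one replicate at or above 50; inactive = mean and every replicate below 50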;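 note: strain carries kanamycin resistance gene driven by streptokinase promoter and grows in 40 µg/ml kanamycin; loss of luminescence reflects streptokinase promoter inhibition or plain growth inhibition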
Beta cell apopt – beta cell apoptosis inhibition; INS-1E cytokine-induced death, ATP luminescence, 48 h; percent of positive-control rescue, neutral wells zero; protection from apoptosis, % (no concentration beside the values); actives 0.8% (n = 300,000); AID 435005;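 active = Every replicate reaches about 75%, or at least half do and their mean reaches it too, limit read from the data; inconclusive = At least half of replicates reach the limit but their mean does not; inactive = Under half of replicates reach the limit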;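 note: higher means more ATP so stronger rescue from cytokine killing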
Lmaj promast – Leishmania major promastigote growth inhibition; Leishmania major promastigotes, resazurin fluorescence viability; inhibition, % at 10 µM; actives 9% (n = 200,000); AID 1063; in the data active = inhibition above about 50%;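 note: promastigotes grown with compound for 44 hours at 28 °C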
CSC inhib – blocks cancer stem cells; cancer stem cell-like cells viability, luminescence; inhibition, % at 7.5 µM; actives 1.1% (n = 300,000); in the data active = inhibition above about 75%; inconclusive = no clear call, values can overlap the other calls; tested in HMLE shEcad cells
Mdm2-MdmX inh – inhibitors of human Mdm2/MdmX interaction; SaOS-2 split-luciferase Mdm2/MdmX complementation, luminescence; inhibition, % at 8 µM; actives 3% (n = 330,000); AID 485346;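 active = inhibition of at least 50% at 8 µM in the primary screen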
Mdm2 MdmX conf – human Mdm2/MdmX binding inhibition, confirmed | shares compounds with Mdm2-MdmX inh | luminescent assay | inhibition, % at 8 µM | actives 55% (n = 10,000); in the data active = inhibition above about 40%
Full FLuc ctr – full-length luciferase inhibition in Mdm2/MdmX counter-screen; actives 77% (n = 6,200); SaOS-2 full-length luciferase counterscreen, luminescence; inhibition, % at 8 µM; shares compounds with Mdm2-MdmX inh;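 active = mean inhibition at 8 µM reaching about 37%, which flags the compound as non-specific, limit read from the data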;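 note: p53-null SaOS-2 cells with luciferase driven by a doxycycline-inducible promoter; compound on cells about two nights before reading with doxycycline added after day one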
Hits are given with their value; i = inactive; ? = inconclusive; nt = no result given. Compounds with a hit are over-represented: about 9.4% of the library has one in this group of screens.

SMILES	T cruzi repl	SKKanGAS inh	Beta cell apopt	Lmaj promast	CSC inhib	Mdm2-MdmX inh	Mdm2 MdmX conf	others
O=[N+]([O-])c1ccc(C2OCCO2)cc1CS(=O)(=O)c1ccccc1	i	i	i	i	i	i	nt
CCN(CC)c1ccc(/C=N/NC(=S)NCc2ccccc2)c(O)c1	i	64	83	i	i	60	44	Full FLuc ctr=44
N=c1c(C(=O)NCc2ccc(F)cc2)cc2c(=O)n3ccccc3nc2n1Cc1ccco1	i	i	i	i	i	100.1	61.0	Full FLuc ctr=i
CNC(=S)N1CCC(NC(=O)C(Cc2ccccc2)NC(C)=O)CC1 (centres undefined)	i	i	i	i	i	i	nt
C=Cn1ccnc1P(=S)(c1ccc2c(c1)c1ccccc1n2CC)c1nccn1C=C	i	i	i	i	106	67	63	Full FLuc ctr=56
COc1cc(C(N)=O)cc(Br)c1OC	i	i	i	i	i	59	i
CC(=O)Nc1ccc(Oc2ccc(S(=O)(=O)N3CCCC3)cn2)cc1	nt	nt	i	nt	i	i	nt
COc1ccc(OC)c(NC(=O)CSc2nnnn2-c2ccc3c(c2)OCO3)c1	i	i	i	i	i	58	i
CN(CCc1nc2ccc(Cl)cc2[nH]1)Cc1nc(CC2CC2)no1	i	i	i	i	i	i	nt
Cn1c(N)c(C(=O)Nc2ccccc2F)sc1=S	nt	i	i	nt	i	i	nt
COc1ccc2nc(N/C(N)=N/C(=S)Nc3ccc(C)c(C)c3)nc(C)c2c1	i	i	i	i	i	56	53	Full FLuc ctr=56
COc1ccc(C(=O)Nc2nc3ccccc3[nH]2)cc1	i	i	nt	nt	i	56.3	i	Full FLuc ctr=82.6
CCc1nnc(NC(=O)CCS(=O)(=O)c2ccccc2)s1	i	i	i	nt	i	51	i
C[C@@]12C(=O)N(c3ccccc3)C(=O)N1[C@@H]1c3ccccc3OC[C@@H]1[C@H]2c1ccccc1	nt	nt	i	nt	i	i	nt
COc1ccc(NC(C)=O)cc1S(=O)(=O)N1CCN(C/C=C/c2ccccc2)CC1	i	i	i	i	i	i	nt
COc1ccc(-c2cc(C(=O)c3c(N)n(C)c(=O)n(C)c3=O)c3ccccc3n2)cc1OC	i	i	i	i	i	i	nt
C=CCCc1ccc(C#N)c(SCc2c(C(=O)OCC)c3cc(OC(C)=O)c(Br)cc3n2C)n1	i	i	109.5	63.7	i	65.5	89.3	Full FLuc ctr=i
O=C1c2cccc3c2[C@H](CCC3)CN1[C@@H]1CN2CCC1CC2	i	i	i	nt	i	i	nt
COc1cc(OC)c(OC)cc1/C=N/NC(=O)c1cc(-c2cccn2C)n[nH]1	i	i	i	i	i	i	nt
O=C(c1ccc(Cl)cc1Cl)N1CCC(C(=O)N2CCOCC2)CC1	i	i	i	nt	i	i	nt
CCOc1ccc(-n2ccc(=O)c(C(=O)O)n2)cc1	i	i	i	nt	i	i	nt
CC1CC(C)(C)CC2(C1)NC(=O)N(CC(=O)NCc1ccccc1F)C2=O (centres undefined)	i	i	i	nt	i	i	nt
O=C(O)/C=C(\Oc1ccccc1)C1(O)CCCCC1	i	i	i	nt	i	i	nt
CC1CCN(CCOc2ccc(C(=O)c3ccccc3)cc2)CC1	i	i	i	nt	i	i	nt
C=CCCC(=O)Nc1nc(C)c(-c2csc(Nc3ccccc3OC)n2)s1	i	i	i	70	i	60	56	Full FLuc ctr=56
SMILES	T cruzi repl	SKKanGAS inh	Beta cell apopt	Lmaj promast	CSC inhib	Mdm2-MdmX inh	Mdm2 MdmX conf	others
O=S(=O)(/C=C/c1ccccc1)Nc1cccc(S(=O)(=O)NC2=NCCC2)c1	i	i	i	i	i	i	nt
COC(=O)[C@@]12CCCCN1[C@H](c1ccc(-c3ccc(F)cc3)cc1)[C@H]1C(=O)N(C)C(=O)[C@H]12	nt	nt	i	nt	nt	64	46	Full FLuc ctr=48
CN1CCc2c(sc(NC(=O)C3CCN(S(=O)(=O)c4cccs4)CC3)c2C(N)=O)C1	i	i	nt	nt	i	i	nt
O=C(Nc1ccc(F)cc1)Nc1sccc1-c1nc2ccccc2s1	i	i	i	nt	i	68	i	Full FLuc ctr=69
CCOC(=O)N1CCN(C(=O)c2cc(-c3ccncc3)nc3ccccc23)CC1	i	i	i	nt	i	56.7	65.8	Full FLuc ctr=55.5
Cc1cccc(-c2nnc(SCC(=O)Nc3ncccn3)n2C)c1	i	i	i	i	i	i	nt
O=C(c1cc(-c2ccccc2)nn1-c1ccccc1)N1CCN(S(=O)(=O)c2ccc(F)cc2)CC1	i	i	i	nt	i	i	nt
CC1(C)CC(=O)C=C(N2CCNCC2)C1	i	i	i	i	i	i	nt
CC(C)N(C(=O)[C@H]1C[C@H](CC(=O)NCc2cccc(C(F)(F)F)c2)C(=O)N2CCc3c([nH]c4cc(-c5ccco5)ccc34)[C@]12C)C(C)C	nt	nt	nt	nt	nt	76.5	i
CN(CCCC(=O)Nc1ccc(OC(F)F)cc1)S(=O)(=O)c1ccc(F)cc1	i	i	i	nt	i	i	nt
O=C(Nc1ccc2c(c1)OCO2)c1cccc2c1C(=O)N(Cc1cccnc1)C2	i	i	i	i	i	i	nt
Cc1ccc(C)c(S(=O)(=O)Nc2ccc(C(=O)N3CCC3)cc2)c1	i	i	i	nt	i	i	nt
CN(C)c1ccc(CCc2ccc(N)cc2)cc1	i	i	i	nt	i	i	nt
O=C(O)CN1C(=O)/C(=C\c2cc(Br)ccc2OCc2ccc([N+](=O)[O-])cc2)SC1=S	i	i	i	nt	i	i	nt
Cc1ccc(C(=O)COc2cc(O)c3c(=O)cc(-c4ccccc4)oc3c2)cc1	i	i	i	nt	i	62.2	i
CNC(=O)c1nnsc1S(=O)c1ccc(Cl)cc1 (centres undefined)	60	i	nt	100	nt	98	94	Full FLuc ctr=i
COc1ccccc1NC(=O)Cn1c(=O)oc2ccccc21	i	i	i	i	i	i	nt
Cc1[nH]c(=O)[nH]c(=O)c1CSc1nnc([C@@H](NC(=O)OC(C)(C)C)C(C)C)o1	i	i	i	i	i	84	i
Cc1c(CCOC(=O)CC23CC4CC(CC(C4)C2)C3)sc[n+]1CC(=O)c1ccc(Br)cc1	i	i	i	i	118	51	i
O=C(/C=C/c1ccccc1)NC(NC(=S)Nc1cccc(Cl)c1)C(Cl)(Cl)Cl (centres undefined)	59	101	nt	i	i	98	68	Full FLuc ctr=i
Cc1c(C)c2ccc(OC(C)C(=O)NC3CCN(Cc4ccccc4)CC3)cc2oc1=O (centres undefined)	i	i	nt	nt	i	i	nt
CCN(CC)CCNC(=O)c1cc(-c2cccnc2)nc2ccc(S(=O)(=O)N3CCC(C)CC3)cc12	i	i	i	nt	i	100	76	Full FLuc ctr=53
OC(CN1CCCCC1)Cn1c2ccc(Cl)cc2c2cc(Cl)ccc21 (centres undefined)	82	i	nt	nt	?	75	i
